In the library only some 4.4% were active in any assay of this set; here they are far more common.
HIF activator: HIF pathway transcriptional activation | U2OS HRE-luciferase reporter, luminescence; normalized: DMSO 0%, desferrioxamine 100% | activation, % at 7.5 µM (by protocol) | actives 0.32% (n = 300,000);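 active = mean activation of at least 10% of the iron chelator positive control signal, with at least half of replicates also reaching 10%; inconclusive = mean and replicate majority disagree about reaching 10%; inactive = mean and most replicates under 10%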
HSF1 activator: increases HSF-1 driven luciferase reporter signal; NIH3T3-HGL HSF-1 luciferase reporter, MG132, 8 h; 100% = twice DMSO control signal; activation, % at 9 µM; actives 1.7% (n = 300,000); AID 504408;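 active = mean replicate activation of at least 50% with a set share of replicates each reaching 50%; inconclusive = only one of those two conditions met; inactive = mean below 50% and too few replicates reaching it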;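 also: 0% = median of the neutral control wells and 100% = twice that signal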
HSF1 inhib: HSF1 inhibition; NIH3T3-HGL HSE-luciferase, MG132-induced, luminescence 8 h; active compounds read low; activity change, negative = inhibition, % at 7.5 µM (by protocol); actives 0.77% (n = 300,000); AID 2098;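 active = more than half of replicate wells show activity change below -50%, luminescence cut by over half; inconclusive = some wells, but at most half, below -50%; inactive = no replicate well below -50%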;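 also: luciferase reports HSF-1 transcriptional activity via heat shock element; 0% = median of DMSO wells and -100% = zero luminescence signal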
T cruzi inh: T. cruzi replication inhibition. T. cruzi beta-gal in NIH3T3, luminescence, 90 h. inhibition, % (concentration not given with the values). actives 1.4% (n = 300,000);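 active = mean inhibition across valid replicates above about 55%, limit read from the data; inconclusive = mean below that limit but half or more replicates reach it; inactive = mean below it, under half of replicates reach it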;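 also: signal also drops with host cell toxicity which is not excluded here; 0% = plate median of DMSO wells and 100% = zero luminescence signal; higher percent means less beta-gal luminescence so fewer parasites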
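compound dosing = single 50 nL compound addition per well in DMSO | material = NIH/3T3 host cells with β-galactosidase reporter T. cruzi | input = 5,000 host fibroblasts per well | timing = ≥90 h infection period, 3 h prior cell attachment | read-out basis = percent inhibition of parasite-derived β-gal signal | detection = GalScreen β-gal luminescence, detergent lysis, 60 min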
Calb FLC: affects C. albicans growth with fluconazole; C. albicans CaCi-2 (fluconazole-resistant clinical isolate) + fluconazole, Alamar Blue growth, 48 h; actives 0.57% (n = 300,000); growth inhibition, % (no concentration beside the values);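 active = growth inhibition above about 58% in most replicates, limit read from the data, passing the limit was not always enough; inconclusive = exactly half the replicates above a set limit; inactive = most replicates below a set limit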;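 also: all wells also contain fluconazole at 8 µg/ml as a sub-toxic cotreatment; 0% = median of DMSO wells and 100% = median of geldanamycin control wells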
Active calls of the source: *; ? = inconclusive; . = no result given; ! = a repeat was not active.

SMILES	HIF activator	HSF1 activator	HSF1 inhib	T cruzi inh	Calb FLC
Nc1nnc(SCc2c(F)cccc2Cl)s1	0.6	77.3*	45.3	2.2	0.1
C/C(CC(=O)Nc1ccccc1)=N\NC(=O)COc1ccc(C)cc1Br	-0.6	15.3	8.1	-2.6	16.6
CC(=O)c1ccc(NC(=O)CCNC(=O)c2ccccc2Cl)cc1	0.0	-6.0	-5.4	-2.7	-0.7
COc1cc(O)oc1C=Nc1ccc(C(=O)O)cc1	1.1	-64.4	-61.7*	-0.8	-5.6
Cc1nn(Cc2ccc(Cl)cc2Cl)c(Cl)c1/C=N/NC(=O)CNc1cccc(C(F)(F)F)c1	0.0	.	.	70.6*	-8.6
Cc1nn(-c2ccccc2)c(N)c1N=Nc1ccc2ccccc2c1	1.9	78.4*	41.0	-26.3	-6.7
O=C(CSc1ccc(-c2nc3ccccc3[nH]2)cn1)Nc1ccc(S(=O)(=O)NC2CC2)cc1	0.9	51.4*	25.9	7.3	-2.1
O=C(Cn1ncc2c3ccccc3n(Cc3ccccc3F)c2c1=O)NCCN1CCOCC1	32.2*	-8.9	2.0	7.0	19.0
CCOc1cccc(C2C(C#N)=C(N)Oc3cc(C)[nH]c(=O)c32)c1OCC (stereo unspecified)	-0.1	0.4	7.0	-0.6	0.1
O=C(NCc1ccccc1)C1c2ccccc2Oc2ccccc21	-1.0	21.0	15.1	11.8	117.8*
Cc1ccc(-c2nnc(NC(=O)c3ccc([N+](=O)[O-])o3)o2)c(C)c1	-0.3	-4.3	-4.5	49.0	84.8*
O=C(CCc1nnc2ccc(N3CCCC3)nn12)Nc1ccc(F)cc1F	-1.1	0.9	0.2	11.1	-15.2
COC(=O)c1cn(C)c2ccc(S(=O)(=O)N3CCCCC3)cc2c1=O	89.9*	-18.5	-1.7	-4.2	-2.1
CC(C)CC1COC(=O)N1 (stereo unspecified)	-0.1	8.8	0.0	-3.2	-9.0
Cc1cc(C)cc(Cn2ncc(Cl)c(Cl)c2=O)c1	-5.6	116.9*	87.5	-23.0	15.6
CCCCc1c(CCC)c(=N)c2ccccc2n1C	0.0	-12.3	-6.3	59.8*	-1.8
O=C(C1CCCCC1)N(CCN1CCCC1)c1nc2ccccc2s1	.	1.9	3.8	57.3*	-2.8
O=C(NN=C1CCCCCC1)C(=O)Nc1cccc(Br)c1	-0.7	-3.2	-0.2	11.8	12.3
COc1cccc(NC(=O)CN(C)C(=O)/C=C/c2ccc3ccccc3n2)c1	-0.9	28.1	16.7	-4.4	3.2
COc1ccc(OCC(=O)NNC(=O)c2ccc3c(=O)n4c(nc3c2)CCC4)cc1	-0.8	-2.0	-5.5	2.2	19.2
Cc1ccc(N(CC(=O)NCCSCc2ccco2)S(C)(=O)=O)cc1	0.0	-61.7	-54.3*	0.7	0.7
N/C(=N/OC(=O)c1ccccc1Cl)c1ncc([N+](=O)[O-])s1	1.9	179.4*	132.9	8.1	4.7
O=C1CCC(C(=O)N(CCO)Cc2ccccc2)CN1CC1CCCCC1 (stereo unspecified)	-0.3	-0.9	-13.0	-6.1	2.7
CC(C)c1ccc(/C=C/c2[nH]c(=O)[nH]c(=O)c2[N+](=O)[O-])cc1	1.8	11.1	7.5	-13.9	-10.2
C#CCSc1nnc(-c2ccc(OC)cc2)o1	-35.4	66.2*	37.3	-54.9	2.7
SMILES	HIF activator	HSF1 activator	HSF1 inhib	T cruzi inh	Calb FLC
CC(=O)Nc1ccc(C(=O)OCc2ccc(Cl)c(Cl)c2)cc1	0.1	56.9*	22.4	1.2	21.9
CCOc1ccc(C(=O)C(CCC(CN(C)C)C(=O)c2ccc(OCC)cc2)CN(C)C)cc1 (stereo unspecified)	-3.6	-28.6	-30.4	31.5	-19.5
NC(=NCCCCCCN=C(N)/N=C(\N)Nc1ccc(Cl)cc1)/N=C(\N)Nc1ccc(Cl)cc1	-0.1	10.8	1.6	55.8*!	105.7*
Cc1ccc(CSc2nnc(SCC(=O)N/N=C/c3c(C)nn(-c4ccccc4)c3C)s2)cc1	1.3	65.1*	55.9	10.3	-2.5
N#CC1=C(N)Oc2c(ccc3cccnc23)C1c1cccnc1 (stereo unspecified)	0.2	-12.5	-4.6	11.3	104.3*
CCSc1nnc(NC(=O)c2nc(S(=O)(=O)Cc3ccc(F)cc3)ncc2Cl)s1	-0.9	-38.7	-20.6	-11.3	3.3
COc1cc(NS(=O)(=O)c2ccc(C)cc2)c2ncccc2c1	1.2	-82.8	-80.8*	78.5*	?
CCOC(=O)c1cnc2ccccc2c1NCc1ccco1	0.5	20.1	5.6	22.9	1.9
Cc1cc(C)nc(N/N=C2/CCCC/C2=C\c2ccccc2)n1	0.6	15.0	14.9	70.1*	-1.8
O=S(=O)(c1ccccc1)N1CCC2(CC1)OCCN2S(=O)(=O)c1cccs1	-0.5	14.5	-1.1	12.7	-0.1
COc1cc(C(=O)Nc2nc(-c3ccc(C)cc3)cs2)ccc1OCC(=O)N1CCOCC1	-0.1	-4.4	-10.4	54.7*	-2.6
CS(=O)(=O)Nc1ccc2[nH]c(=O)[nH]c2c1	-0.6	1.7	1.0	-2.9	-4.5
CCn1ccnc1C(O)c1ccccc1OC (stereo unspecified)	27.1*	-7.0	-4.8	-3.8	-3.8
Cc1ccc(N2CC(NC(=O)C(=O)c3c[nH]c4ccccc34)CC2=O)cc1C (stereo unspecified)	2.0	2.9	-1.1	15.6	.
COc1cccc(CNC(=O)C(=O)N2CCC3(CC2)OCCN3S(=O)(=O)c2ccc(C)cc2)c1	1.9	7.0	-1.3	4.5	1.8
CCc1[nH]nc(C(=O)N2CCCC(C(=O)c3cccc(C(F)(F)F)c3)C2)c1C (stereo unspecified)	-1.1	35.3	9.7	-5.6	1.7
COc1cccc(C(=O)O/N=C(\N)c2ccccn2)c1	-4.4	-89.3	-86.5*	-5.7	0.8
CC1=CN2C(=N)/C(=C/c3ccc([N+](=O)[O-])o3)C(=O)N=C2S1	1.9	75.4*	52.9	22.9	7.6
Fc1cccc(-c2cc3nc4c(c(NCc5ccco5)n3n2)CCCC4)c1	.	48.6	22.2	40.8	10.8
CCOc1cc(C(=O)NCc2ccccc2)ccc1OCC(=O)N1CCOCC1	-0.9	-80.5	-77.1*	-0.7	97.9*
COc1cccc(/C=N/NC(=O)c2c(C)nc3ccc(Br)cn23)c1O	31.5*	-7.6	11.0	69.3*	108.8*
Cc1cccc(/C=C(\c2nc3ccccc3[nH]2)S(=O)(=O)c2ccccc2)c1	2.2	344.1*	240.5	47.0	36.1
COc1cccc(C(=O)N[C@@H](CCSC)c2nc3ccccc3[nH]2)c1	-0.6	-23.5	-7.1	2.7	-6.4
Cc1ccc(C(=O)Nc2ccccc2C(=O)O)cc1S(=O)(=O)Nc1ccc(Br)cc1	-0.5	-3.6	-1.2	-6.5	12.6
Cc1cnn(-c2cc(N/N=C/c3cccc(F)c3)ncn2)c1	2.1	55.7*	17.4	-6.5	-11.9
CC(C)c1c(C(=O)N/N=C/c2ccc3c(c2)OCO3)nnn1-c1nonc1N	0.3	-11.1	-0.7	3.9	.
CCN(CC)CCCNC(=O)C1c2ccccc2C(=O)N(C)C1c1ccc(OC)cc1 (stereo unspecified)	795.0*	4.9	-7.9	-5.8	4.2
CCOc1cc2[nH]c(=S)n(CCCC(=O)NCc3ccco3)c(=O)c2cc1OCC	-0.1	0.0	1.9	3.5	-15.2
CC(C)(C)NC(=O)CCN(/N=C/c1ccccc1F)C1=NS(=O)(=O)c2ccccc21	-0.2	-4.0	7.8	2.3	9.4
